Calls of active or inactive are those of the source. The rule behind the calls is not given here.
Assays:
[1] = Growth inhibition of human […] cells; type: functional
Summary of the method: (§1)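 Assayed in the NCI 60 human cancer cell line panel under the Developmental Therapeutics Program protocol. For each line, dose–response curves were plotted against log10 drug concentration. In the one-dose screen at 10^-5 M, growth was given as percent of untreated control cells, and mean graph midpoint values were averaged.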

T47D = assay: Growth inhibition of human T47D cells; type: functional; summary of the method: as §1
[2] = Cytotoxicity against human H1299 cells at 1 uM after 48 hrs by MTT assay; type: functional; conditions: NCI-H1299, 48 h
Summary of the method: (§2)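 H1299 non-small cell lung cancer cells were grown in RPMI 1640 with 10% FBS, penicillin and streptomycin at 37 °C under 5% CO2. About 2 × 10³ cells per well were seeded and left 24 h. Compounds were dissolved fresh in DMSO, diluted into complete medium and applied for 48 h. MTT was then added for 4 h at 37 °C, followed by lysis buffer (20% SDS, 50% DMF) for 16 h, and absorbance was read at 550 nm.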

MDA-MB-435 [3] = assay: Growth inhibition of human MDA-MB-435 cells; type: functional
Summary of the method: (§3)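 NCI 60 cancer cell line screen run per the Developmental Therapeutics Program protocol. Dose–response curves were plotted against log10 drug concentration for each cell line within its subpanel, and mean graph midpoint values were calculated.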

Malme-3M = assay: Growth inhibition of human MALME-3M cells; type: functional; summary of the method: as §3
[4] = biological target: Telomerase reverse transcriptase (Homo sapiens) (UniProt O14746); assay: Inhibition of TERT in human H1299 cells assessed as residual transcriptional activity at 1 uM after 24 hrs by SEAP reporter gene assay; values are per cent of control
Telomerase reverse transcriptase (Homo sapiens), sequence (O14746 whole entry): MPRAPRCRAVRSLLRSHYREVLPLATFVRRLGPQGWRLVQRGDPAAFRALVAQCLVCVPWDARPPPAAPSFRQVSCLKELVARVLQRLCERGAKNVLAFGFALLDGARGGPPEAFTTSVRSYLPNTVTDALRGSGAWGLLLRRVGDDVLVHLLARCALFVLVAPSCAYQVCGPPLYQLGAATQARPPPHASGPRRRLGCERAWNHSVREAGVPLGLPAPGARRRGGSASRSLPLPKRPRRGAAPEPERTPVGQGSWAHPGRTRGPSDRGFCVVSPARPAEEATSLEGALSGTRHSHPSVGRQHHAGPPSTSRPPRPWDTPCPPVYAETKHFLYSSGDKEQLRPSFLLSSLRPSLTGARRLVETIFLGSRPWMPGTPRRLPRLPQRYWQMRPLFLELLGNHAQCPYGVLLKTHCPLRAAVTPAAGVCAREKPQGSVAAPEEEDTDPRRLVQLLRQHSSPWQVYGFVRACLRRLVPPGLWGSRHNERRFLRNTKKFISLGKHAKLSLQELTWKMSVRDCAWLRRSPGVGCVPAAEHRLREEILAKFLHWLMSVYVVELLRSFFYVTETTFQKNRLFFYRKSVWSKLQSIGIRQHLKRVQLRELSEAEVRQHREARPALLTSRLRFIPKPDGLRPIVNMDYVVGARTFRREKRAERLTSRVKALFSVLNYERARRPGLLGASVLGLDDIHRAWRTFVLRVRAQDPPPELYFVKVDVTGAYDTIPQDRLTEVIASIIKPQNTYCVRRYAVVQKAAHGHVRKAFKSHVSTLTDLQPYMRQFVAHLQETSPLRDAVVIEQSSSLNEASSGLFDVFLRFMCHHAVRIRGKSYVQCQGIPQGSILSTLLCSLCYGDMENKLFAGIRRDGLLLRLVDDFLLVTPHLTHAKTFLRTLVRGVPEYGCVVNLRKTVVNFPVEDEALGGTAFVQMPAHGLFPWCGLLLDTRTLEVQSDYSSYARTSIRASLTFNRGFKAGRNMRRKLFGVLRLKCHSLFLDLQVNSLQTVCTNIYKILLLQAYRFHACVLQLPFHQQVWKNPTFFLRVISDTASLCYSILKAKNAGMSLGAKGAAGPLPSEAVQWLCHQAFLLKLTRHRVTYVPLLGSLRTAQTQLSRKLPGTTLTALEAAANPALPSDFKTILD

MDA-MB-231 = assay: Antiproliferative activity against human MDA-MB-231 cells assessed as cell growth at 10 uM; type: functional; conditions: read-out: Activity
Summary of the method: (§4)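 NCI 60 cell line panel, single-dose screen (10^-5 M) run by the developmental therapeutics program protocol. Results are given as growth percent of treated cells relative to untreated control cells for each line.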

HL-60(TB) [5] = assay: Growth inhibition of human HL-60(TB) cells; type: functional
Summary of the method: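 NCI 60-cell-line panel run under the Developmental Therapeutics Program protocol. Dose-response curves are plotted against log10 drug concentration for each cell line within its subpanel, and GI50 is read from these curves.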

[6] = biological target: Telomerase reverse transcriptase (Homo sapiens) (UniProt O14746); assay: Inhibition of telomerase in human H1299 cells up to 100 uM by TRAP assay; type: cell-based
Summary of the method: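 PCR-based telomeric repeat amplification protocol (TRAP). The telomerase source was total lysate of H1299 lung cancer cells, with protein measured against BSA standards. Controls were extract without inhibitor and RNase A-treated extract.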

IGROV-1 = assay: Growth inhibition of human IGROV1 cells; type: functional; summary of the method: as §3
U-251 [7] = assay: Antiproliferative activity against human U251 cells assessed as cell growth at 10 uM; type: functional; conditions: read-out: Activity
Summary of the method: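 NCI 60 cell line panel, single dose (10^-5 M), run per the Developmental Therapeutics Program protocol (one dose mean graph). Each result is the growth percentage of treated cells relative to untreated control cells.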

HOP-62 = assay: Growth inhibition of human HOP62 cells; type: functional; summary of the method: as §3
NCI-H322M = assay: Growth inhibition of human NCI-H322M cells; type: functional; summary of the method: as §3
U-251 [8] = assay: Growth inhibition of human U251 cells; type: functional; summary of the method: as §1
MOLT-4 = assay: Antiproliferative activity against human MOLT4 cells assessed as cell growth at 10 uM; type: functional; conditions: read-out: Activity; summary of the method: as §4
SF-295 = assay: Antiproliferative activity against human SF295 cells assessed as cell growth at 10 uM; type: functional; conditions: read-out: Activity; summary of the method: as §4
CCRF-CEM = assay: Growth inhibition of human CCRF-CEM cells; type: functional; summary of the method: as §3
NCI-H522 [9] = assay: Antiproliferative activity against human NCI-H522 cells assessed as cell growth at 10 uM; type: functional; conditions: read-out: Activity; summary of the method: as §4
OVCAR-4 = assay: Growth inhibition of human OVCAR4 cells; type: functional; summary of the method: as §3
MCF7 [10] = assay: Antiproliferative activity against human MCF7 cells assessed as cell growth at 10 uM; type: functional; conditions: read-out: Activity; summary of the method: as §4
MDA-MB-435 [11] = assay: Antiproliferative activity against human MDA-MB-435 cells assessed as cell growth at 10 uM; type: functional; conditions: read-out: Activity; summary of the method: as §4
UACC-257 = assay: Growth inhibition of human UACC257 cells; type: functional; summary of the method: as §1
NCI/ADR-RES = assay: Antiproliferative activity against human NCI/ADR-RES cells assessed as cell growth at 10 uM; type: functional; conditions: read-out: Activity; summary of the method: as §4
COLO 205 = assay: Growth inhibition of human COLO205 cells; type: functional; summary of the method: as §3
SK-OV-3 = assay: Antiproliferative activity against human SKOV3 cells assessed as cell growth at 10 uM; type: functional; conditions: read-out: Activity; summary of the method: as §4
786-0 = assay: Growth inhibition of human 786-0 cells; type: functional; summary of the method: as §3
NCI-H522 [12] = assay: Growth inhibition of human NCI-H522 cells; type: functional; summary of the method: as §3
PC-3 = assay: Growth inhibition of human PC3 cells; type: functional; summary of the method: as §1
A498 = assay: Growth inhibition of human A498 cells; type: functional; summary of the method: as §3
HL-60(TB) [13] = assay: Antiproliferative activity against human HL-60(TB) cells assessed as cell growth at 10 uM; type: functional; conditions: read-out: Activity
Summary of the method: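 NCI Developmental Therapeutics Program 60-cell-line one-dose screen at 10^-5 M. Readout is growth percentage of treated cells relative to untreated control cells.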

[14] = Cytotoxicity against human H1299 cells at 10 uM after 48 hrs by MTT assay; type: functional; conditions: NCI-H1299, 48 h; summary of the method: as §2
SK-MEL-5 = assay: Growth inhibition of human SK-MEL-5 cells; type: functional; summary of the method: as §1
HCT-15 = assay: Growth inhibition of human HCT15 cells; type: functional; summary of the method: as §3
[15] = Growth inhibition of human Hs 578T cells; type: functional; summary of the method: as §3
MCF7 [16] = assay: Growth inhibition of human MCF7 cells; type: functional; summary of the method: as §3
[17] = Antiproliferative activity against human RPMI8266 cells assessed as cell growth at 10 uM; type: functional; conditions: read-out: Activity; summary of the method: as §4
[18] = read-out: LC50 (the source's name)

O=C1c2ccccc2C(=O)c2c1ccc1nccnc21
GI50 [1]: 1.61 µM | TGI [1]: > 100 µM | CC50 [1, 18]: > 100 µM | GI50 (T47D): 12.6 µM | LC50 (T47D): > 100 µM | TGI (T47D): 75.1 µM | viability at 1 µM [2]: 98% | GI50 (MDA-MB-435 [3]): 11.1 µM | TGI (MDA-MB-435 [3]): 23.7 µM | CC50 (MDA-MB-435 [3]; [18]): 50.4 µM | GI50 (Malme-3M): 4.48 µM | TGI (Malme-3M): 20.7 µM | CC50 (Malme-3M; [18]): 70.8 µM | residual activity [4]: 105% | growth at 10 µM (MDA-MB-231): 81.4% | GI50 (HL-60(TB) [5]): 0.68 µM | TGI (HL-60(TB) [5]): 11.5 µM | CC50 (HL-60(TB) [5]; [18]): 83.7 µM | inhibition [6]: inactive | GI50 (IGROV-1): 2.55 µM | TGI (IGROV-1): 35.9 µM | CC50 (IGROV-1; [18]): > 100 µM | growth at 10 µM (U-251 [7]): 63.5% | GI50 (HOP-62): 5.64 µM | TGI (HOP-62): > 100 µM | CC50 (HOP-62; [18]): > 100 µM | GI50 (NCI-H322M): 16.3 µM | TGI (NCI-H322M): 96.1 µM | CC50 (NCI-H322M; [18]): > 100 µM | GI50 (U-251 [8]): 5.38 µM | TGI (U-251 [8]): 42.9 µM | CC50 (U-251 [8]; [18]): > 100 µM | growth at 10 µM (MOLT-4): 22.9% | growth at 10 µM (SF-295): 80.8% | GI50 (CCRF-CEM): 2.46 µM | TGI (CCRF-CEM): > 100 µM | CC50 (CCRF-CEM; [18]): > 100 µM | growth at 10 µM (NCI-H522 [9]): 24.1% | GI50 (OVCAR-4): 10.5 µM | TGI (OVCAR-4): > 100 µM | CC50 (OVCAR-4; [18]): > 100 µM | growth at 10 µM (MCF7 [10]): 39.7% | growth at 10 µM (MDA-MB-435 [11]): 102% | GI50 (UACC-257): 13 µM | TGI (UACC-257): 68.3 µM | CC50 (UACC-257; [18]): > 100 µM | growth at 10 µM (NCI/ADR-RES): 68% | GI50 (COLO 205): 3.4 µM | TGI (COLO 205): 28.4 µM | CC50 (COLO 205; [18]): > 100 µM | growth at 10 µM (SK-OV-3): 78.2% | GI50 (786-0): 8.87 µM | TGI (786-0): > 100 µM | CC50 (786-0; [18]): > 100 µM | GI50 (NCI-H522 [12]): 4.64 µM | TGI (NCI-H522 [12]): 32.5 µM | CC50 (NCI-H522 [12]; [18]): > 100 µM | TGI (PC-3): > 100 µM | CC50 (PC-3; [18]): > 100 µM | GI50 (A498): 9.31 µM | TGI (A498): 50.3 µM | CC50 (A498; [18]): > 100 µM | growth at 10 µM (HL-60(TB) [13]): 102% | viability at 10 µM [14]: 13% | GI50 (SK-MEL-5): 3.93 µM | TGI (SK-MEL-5): 17.1 µM | CC50 (SK-MEL-5; [18]): 44.4 µM | GI50 (HCT-15): 4.63 µM | TGI (HCT-15): 84.3 µM | CC50 (HCT-15; [18]): > 100 µM | GI50 [15]: 14.1 µM | LC50 [15]: > 100 µM | TGI [15]: 91.4 µM | GI50 (MCF7 [16]): 0.72 µM | TGI (MCF7 [16]): 29.8 µM | CC50 (MCF7 [16]; [18]): > 100 µM

O=C1c2ccccc2C(=O)c2c1ccc1nc(-c3ccc4c(c3)OCO4)[nH]c21
viability at 1 µM [2]: 79% | residual activity [4]: 61% | growth at 10 µM (MDA-MB-231): 107% | inhibition [6]: inactive | growth at 10 µM (U-251 [7]): 111% | growth at 10 µM (MOLT-4): 105% | growth at 10 µM (SF-295): 115% | growth at 10 µM [17]: 96.2% | growth at 10 µM (NCI-H522 [9]): 83.3% | growth at 10 µM (MCF7 [10]): 46.5% | growth at 10 µM (MDA-MB-435 [11]): 110% | growth at 10 µM (NCI/ADR-RES): 105% | growth at 10 µM (SK-OV-3): 139% | growth at 10 µM (HL-60(TB) [13]): 127% | viability at 10 µM [14]: 67%

Source: ChEMBL document CHEMBL1152649, “Synthesis, cytotoxicity and human telomerase inhibition activities of a series of 1,2-heteroannelated anthraquinones and anthra[1,2-d]imidazole-6,11-dione homologues” (2009)
